Assay: Toxicity liver stage against HepG2, at 10uM
Type: cell-based
Set-up: test concentration 10 uM, cell line HepG2-A16-CD81EGFP
Settings: human, HepG2-A16-CD81EGFP cells; read-out: INHIBITION
Method in brief: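 Uninfected HepG2-A16-CD81EGFP cells, 3 × 10^3 per well, 1536-well, plated on prespotted compound at 10 μM final, parasite-free screening media added to match infected plates; puromycin 10 μM positive, DMSO 0.5% negative; run in parallel with 48 h PbLuc assay at 37 °C, 5% CO2; viability by CellTiter-Glo luminescence, normalized to controls.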

Structure (SMILES)	cytotoxicity at 10 µM
Cc1ccn(CCC(=O)NCCc2ccco2)n1	-4.81%
O=C1COc2ccc(S(=O)(=O)NCCC3=CCCCC3)cc2N1	5.42%
Cc1cccc(NC(=O)Nc2c[nH]c(=O)[nH]c2=O)c1C	8.2%
COc1ccc2c(c1)[nH]c1c(N(C)CC3OCCO3)ncnc12	18.2%
COc1ccc(N2CCN(C(=O)c3cc(=O)c(OC)c[nH]3)CC2)cc1	-0.244%
O=C(Cc1cccc(F)c1)N1CCc2ncnc(N3CCCC3)c2CC1	-4.9%
CN1CC[C@]2(CN(C(=O)c3ccc[nH]3)C[C@H]2c2ccccc2)C1=O	11.6%
CN(C)c1ncnc2c1CCN(c1cccc(F)c1)CC2	18.5%
CCOCc1ncn2c1CN(S(=O)(=O)c1cccc(C)c1)CC2	-1.33%
CCc1c(C)n(C)c2nc3ccccc3n2c1=O	5.94%
O=C(Cn1cc(-c2ccccc2)ncc1=O)Nc1nccs1	-4.83%
Cc1ccc2nc(C3CCN(CCO)CC3)nn2c1	-1.23%
O=C(NCC1OCCc2cn(CC3CC3)nc21)c1ccsc1 (centres undefined)	6.69%
CCn1ccc(-c2nnc(SCC(=O)NCC(C)C)n2CC)n1	5.44%
O=C(CN1CCC2(CC1)NC(=O)c1cc(Br)ccc1N2)NC1CC1	4.79%
CN1CC(=O)N(C2CCNC2)Cc2c(NC3CCCC3)ncnc21 (centres undefined)	9.46%
Cc1ccc(C(=O)NCCS(=O)(=O)Cc2ccccc2)c(C)c1	-5.09%
O=C(NC1CCc2nccn2C1)c1ccc(OCC2CC2)nc1 (centres undefined)	4.36%
C1CCN(CCN2CCCCC2C2OCCO2)CC1 (centres undefined)	3.19%
O=C(CCOCc1ccccc1)NS(=O)(=O)N1CCOc2ccccc21	9.15%
CCc1cccnc1NCc1cnc(N2CCOCC2)nc1	1.03%

Structure (SMILES)	cytotoxicity at 10 µM
NC(=O)CC1CCCN(c2cncc(SCc3ccccc3)n2)C1 (centres undefined)	11%
CCOC(=O)c1ccc(CNC(=O)c2ccc(Cl)cn2)o1	6.72%
O=C(NCC1CC(=O)N(CCc2ccccc2)C1)c1c(F)cccc1F (centres undefined)	9.52%
CCCn1cc(NC(=O)c2ccc(NC(=O)NC3CC3)cc2)ccc1=O	1.93%
CC(C)(O)CSCCNCc1ccc(Cl)c2cccnc12	-8.87%
CCOCC(=O)Nc1cccc(Oc2ccccn2)c1	-2.41%
CS(=O)(=O)CCOCCNc1ccc(C(F)(F)F)cc1C#N	2.31%
COc1cc(C(C)=O)ccc1SCC(=O)Nc1cc(C)n[nH]1	9.83%
CC(C)OCCSCc1nnc(-c2cccc(F)c2)o1	9.45%
CCOC(C)c1nc(Cn2cc(-n3cccc3)cn2)cs1 (centres undefined)	3.81%
Cc1ncsc1CN(C)C(=O)C(CC(C)C)N1CCCCC1=O (centres undefined)	3.28%
CS(=O)(=O)NC(=O)CCc1cccc(OC2CCCC2)c1	-5.01%
COc1ccccc1S(=O)(=O)Nc1cnc(O)cc1C	-13.2%
COc1ccc(C(=O)NCCCC2(C3OCCO3)CCOCC2)cc1	3.05%
COc1ccccc1CNC(C)c1cnc2cc(C)nn2c1C (centres undefined)	8.32%
Cc1cc(C(=O)N2CCCC2)ccc1NCCOCC(F)(F)F	0.608%
CN1CCN(Cc2cccc(NCc3ncc[nH]3)c2)CC1	-6.44%
COCc1nc2n(n1)CCCC2Nc1nc(C2CC2)ns1 (centres undefined)	17%
Cn1cc(CC2CCN(C(=O)NCCc3cccc(O)c3)C2)cn1 (centres undefined)	1.05%
CC(=O)NCC(=O)N1CCN(Cc2cccnc2)c2ncccc2C1	-114%
COc1cc2nc(NCCN3CCNC3=O)cc(C)c2cc1OC	-0.454%

Structure (SMILES)	cytotoxicity at 10 µM
Cc1nnc(SCCNC(=O)c2cc(S(N)(=O)=O)ccc2F)s1	-1.4%
CCN(Cc1ccc2cccc(O)c2n1)CC1CCCO1 (centres undefined)	-4.02%
CC(C)Cc1nc(CN2CCC3(CCCO3)CCC2=O)no1 (centres undefined)	1.95%
Cc1cnc(NC(=O)c2cccc(CN(C)Cc3snnc3C)c2)s1	16.3%
COCC(=O)N1CCN(S(=O)(=O)c2cccs2)[C@H]2CS(=O)(=O)C[C@H]21	1.44%
CC(C)=CCN1CCNC(=O)C1CC(=O)N1CCc2sccc2C1 (centres undefined)	0.429%
CC(C)c1cc(NCC(O)c2ccccn2)n2nccc2n1 (centres undefined)	13%
COCC(=O)N1CCCC(C(=O)N(C)CCn2ccnc2C)C1 (centres undefined)	0.707%
CCn1cc(CN(C)C(=O)C(c2ccccc2C)N(C)C)cn1 (centres undefined)	0.0381%
O=C1CCCN1CCCNCc1cc(O)c2cccc(Cl)c2n1	4.05%
O=C(c1ccc2c(c1)CCO2)N1CCN(c2ccc(Cl)cn2)CC1	9.56%
CSCC[C@H](N)C(=O)N1CC(Oc2ccccc2C)C1	0.897%
COc1cccc(-c2cc(C(=O)NCCn3nc(C)nc3C)[nH]n2)c1	-2.77%
C[C@@H]1CN(CCC(=O)N(C)Cc2ccccc2)CC[C@@]1(O)C1CCC1	2.89%
CC(=O)NC(C)CC(=O)NCc1cccnc1Oc1ccccc1C (centres undefined)	11.4%
COCCCC1CCCN(C(=O)CCc2cc(O)no2)C1 (centres undefined)	8.41%
COCCN1CCC(NCc2cc(F)ccc2F)C1 (centres undefined)	-21.9%
COc1ccccc1CC(=O)NS(=O)(=O)c1ccc(NC(C)=O)cc1	-2.18%
CCCC(=O)NC(C(=O)OC)c1cc(F)ccc1F (centres undefined)	8.55%
CC(=O)N(Cc1ncc(C(C)C)o1)C1CCN(CCn2cncn2)C1 (centres undefined)	-11.3%
CN1CCCN(C(=O)NCc2cc(Br)cs2)CC1	-16.7%

Structure (SMILES)	cytotoxicity at 10 µM
Cc1ncc(C(=O)NCCNC(=O)Cc2cccc(F)c2)s1	-4.53%
Cc1nc(CN2CCCC(N(C)CCOCC(F)(F)F)C2)no1 (centres undefined)	-4.92%
O=C(Nc1cnn(CCN2CCOCC2)c1)c1ccccc1Cl	-5.81%
CC(Cn1ccnc1)NC(=O)N1CCN(Cc2ccco2)CC1 (centres undefined)	-2.07%
CC(C)OCCN1CCC(C(=O)c2cc(F)ccc2F)CC1	-8.63%
CCc1nc2n(n1)CC(NCC(=O)Nc1oc(C)c(C)c1C#N)CC2 (centres undefined)	-8.84%
CCOc1ccnc(N2CCN(C(=O)c3ccoc3C)CC2)n1	-0.463%
Cc1ccc(-c2nc(CN3CCOC(Cn4cccn4)C3)no2)cc1 (centres undefined)	-8.93%
CCc1nc(CN(C(C)=O)C2CCN(Cc3csc(C)n3)C2)no1 (centres undefined)	-12.8%
COc1ncccc1CNC(=O)NCc1ccco1	-12.8%
CC(C)C(=O)NC1CCCN(C(=O)c2cc3ccccc3cc2O)C1 (centres undefined)	-4.14%
CC(O)(CN1CCN(CCO)CC1)c1cccc(C(F)(F)F)c1 (centres undefined)	-17.5%
CNc1cc2c(nn1)CCN(C(=O)c1cccc3c1OCO3)C2	-10.6%
CC(C)c1ncc2c(n1)CN(Cc1cccc(OCC(N)=O)c1)CC2	-7.44%
COc1ccc(C(=O)N2CCC(Nc3cccnn3)CC2)c(OC)c1	4.67%
CCNC(c1ccc(OC)cc1)c1cccnc1 (centres undefined)	-3.54%
COc1ccc(CNCc2c(C)nn(C)c2N2CCOCC2)cc1	-1.32%
CN(C)C(=O)N1CCC2(CC1)NC(=O)c1ccccc12	-10.1%
Cc1nc(COC[C@]23COC[C@H]2CN(Cc2ccoc2)C3)cs1	-19.2%
N#Cc1ccc(C(=O)N2CC[C@H]3[C@H]2CCN3CC2CCOCC2)cc1	-5.19%
Fc1cnc(N2CCO[C@H]3CN(CC4CCCC4)C[C@H]32)nc1	-9.39%

From ChEMBL document CHEMBL4513216, “Probing the Open Global Health Chemical Diversity Library for Multistage-Active Starting Points for Next-Generation Antimalarials” (ACS Infect Dis, 2020)
